Measured values as given in paper PMC4690987 (Journal of Medicinal Chemistry, 2015).

Columns and labels:
[1] = cited from earlier work
Cytotoxicity assay = type: cell-based; details: human, uninfected (mock-infected) TZM-bl cells
Procedure, shortened: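 Run in parallel with the antiviral assay, under the same conditions but on uninfected TZM-bl cells (1 ×10^4 cells/well, seeded overnight, test compound in serial dilution, 37 °C, 48 h). Viability was read by MTT absorbance. CC50 was the concentration that reduced absorbance of mock-infected cells by 50%.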

HIV-1 NL4-3 strain = assay: Antiviral assay in HIV-1 infected TZM-bl cells; type: cell-based; details: for SI HIV-1 strain NL4-3: CC50 value/IC50 value; for antiviral or cytotoxic activity: HIV-1 NL4-3
Procedure, shortened: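 TZM-bl cells (HeLa expressing CD4 and CCR5, with LTR-driven luciferase and β-galactosidase) were seeded at 1 ×10^4 cells/well in DMEM/10% FBS and left to adhere overnight. Cells were infected with HIV-1 NL4-3 or BaL at MOI 0.5, treated with serial dilutions of test compound, and incubated at 37 °C for 48 h. IC50 was taken as 50% inhibition of LTR-luciferase signal. CC50 came from parallel MTT on mock-infected cells. SI = CC50/IC50.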

LTR-IV G4 [2] = assay: SPR analysis; design: species or system HIV-1; details: read-out: KD LTR-IV G4 (SPR); 25 °C, HEPES-KCl buffer, 1:1 binding model
Procedure, shortened: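 5′-biotinylated oligonucleotides folded (95 °C for 5 min, cooled to room temperature), diluted to 30 nM and captured on a streptavidin chip to about 500 RU, with an empty reference cell. Running buffer was 0.01 M HEPES pH 7.4, 0.2 M KCl, 3 mM EDTA. Test compound run at 25–200 nM, 30 μL/min, with 280 s contact and 360 s dissociation. Surface regenerated with 10 mM glycine pH 2.0. Sensorgrams buffer-corrected and fitted to a 1:1 model. At least two independent runs, χ2 below 0.2.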

LTR-IV G4 [3] = assay: FRET melting assay; type: binding, HIV-1; details: for stabilization (ΔTm, FRET) at 4-fold c-exNDI:DNA molar ratio: 25 °C is the maximum increase measurable, data not shown
Procedure, shortened: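 Oligonucleotide labelled with FAM at the 5′ end and TAMRA at the 3′ end, 0.25 μM, folded in lithium cacodylate buffer with 100 mM potassium, plus equimolar test compound. After equilibration at 4 °C, FAM emission was followed from 30 to 95 °C at 1 °C/min. Profiles were normalized, and Tm was the temperature at 0.5 normalized fluorescence.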

HIV-1 NL4-3 = assay: HIV-1 entry assay; type: cell-based; details: TZM-bl cells, virus production at 31 h pi; 2 50–100 nM, AZT 0.5 μg/mL, DS 100 μg/mL
Procedure, shortened: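 TZM-bl cells (HeLa stably expressing CD4, CCR5 and HIV-1 LTR-driven luciferase) were grown in DMEM/10% FBS. Cells were seeded at 1 × 10^4 per well and allowed to adhere overnight, then infected with HIV-1 NL4-3 at MOI 0.5 and kept at 37 °C. Test compound or reference agents were added at 0, 1 or 2 h pi. At 31 h cells were PBS-washed and virus production was read as LTR-luciferase RLU.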

Compound	pKa of the (CH2)3NHMe2+ moieties [1]	CC50 (Cytotoxicity assay) [µM]	SI HIV-1 strain NL4-3 (HIV-1 NL4-3 strain)	Kd (LTR-IV G4 [2]) [nM]	stabilization (ΔTm, FRET) at 4-fold c-exNDI:DNA molar ratio (LTR-IV G4 [3])	difference in stabilization of LTR-IV G4s vs hTel G4 (LTR-IV G4 [3]; FRET, equimolar amounts) [°C]	antiviral or cytotoxic activity (HIV-1 NL4-3 strain)	antiviral activity as a function of time of addition (0, 1, 2 h pi) (HIV-1 NL4-3)
CN(C)CCCn1c(=O)c2ccc3c(=O)n(CCCN(C)C)c(=O)c4c5[nH]c6cc(C(=O)O)ccc6[nH]c5c(c1=O)c2c34 [Compound 6]	> 8.1	> 5	>5					
CN(C)CCCn1c(=O)c2cc(Br)c3c(=O)n(CCCN(C)C)c(=O)c4c5[nH]c6ccc(C(=O)O)cc6[nH]c5c(c1=O)c2c34 [Compound 7]	> 8.1	> 5	>6	21.6				
CN(C)CCCn1c(=O)c2cc(Br)c3c(=O)n(CCCN(C)C)c(=O)c4c5[nH]c6ncccc6[nH]c5c(c1=O)c2c34 [Compound 8]		0.458 ± 0.054	7.2					
CN(C)CCCNc1cc2c(=O)n(CCCN(C)C)c(=O)c3c4[nH]c5ccccc5[nH]c4c4c(=O)n(CCCN(C)C)c(=O)c1c4c23 [Compound 9]		1.76 ± 0.0625	2.2					
C[N+](C)(C)CCCn1c(=O)c2ccc3c(=O)n(CCC[N+](C)(C)C)c(=O)c4c5[nH]c6ccccc6[nH]c5c(c1=O)c2c34.[I-].[I-] [Compound 10]		> 5		1.7	above 25 °C	≥ 6	did not display any antiviral or cytotoxic activity	
C[N+](C)(C)CCCn1c(=O)c2cc(Br)c3c(=O)n(CCC[N+](C)(C)C)c(=O)c4c5[nH]c6ccccc6[nH]c5c(c1=O)c2c34.[I-].[I-] [Compound 11]		> 5		12.9	above 25 °C		did not display any antiviral or cytotoxic activity	
dextran sulfate [DS]								exhibited antiviral effect only when added at 0 h pi
